pIC50: −log10 of the molar value.

The target of test [1] is T1, Tyrosine-protein phosphatase non-receptor type 1 (Homo sapiens) (UniProt P18031).
T1 sequence (whole entry): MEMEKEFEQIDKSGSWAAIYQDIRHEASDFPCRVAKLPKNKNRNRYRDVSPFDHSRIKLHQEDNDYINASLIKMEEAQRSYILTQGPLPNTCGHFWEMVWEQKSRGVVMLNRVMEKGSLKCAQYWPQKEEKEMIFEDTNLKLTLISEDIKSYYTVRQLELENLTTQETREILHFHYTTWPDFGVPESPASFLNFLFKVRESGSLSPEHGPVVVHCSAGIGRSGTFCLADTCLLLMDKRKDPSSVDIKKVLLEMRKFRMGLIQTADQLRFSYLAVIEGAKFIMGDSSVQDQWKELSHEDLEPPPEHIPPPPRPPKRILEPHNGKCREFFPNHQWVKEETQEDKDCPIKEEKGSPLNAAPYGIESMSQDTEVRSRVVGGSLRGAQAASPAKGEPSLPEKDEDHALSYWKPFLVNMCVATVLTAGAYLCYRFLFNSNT
The test is described as follows: Inhibition of PTP1B expressed in Escherichia coli BL21 (DE3) at 100 uM after 10 mins by spectrophotometry. Put shortly: (§1)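 GST-PTP1B(1-321), 0.03 μM, expressed in E. coli BL21(DE3) with 0.2 mM IPTG for 6 h and purified as GST fusion. Reaction buffer was 20 mM HEPES, 150 mM NaCl, 1 mM EDTA, pH 7.0. Compound preincubated 10 min, then reaction started with 5 mM pNPP. pNP read at 405 nm. Screening at 100 and 10 μM. IC50 by curve fitting, means of three determinations.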

Test [2] deals with T1, Tyrosine-protein phosphatase non-receptor type 1 (Homo sapiens). Put plainly: Inhibition of PTP1B expressed in Escherichia coli BL21 (DE3) at 10 uM after 10 mins by spectrophotometry. The gist of the method:
as §1

Test [3] concerns the target T2, Tyrosine-protein phosphatase non-receptor type 1 (Homo sapiens, UniProt P18031).
T2 sequence (P18031 whole entry): T1 sequence (whole entry)
Put plainly: Inhibition of PTP1B expressed in Escherichia coli BL21 (DE3) after 10 mins by spectrophotometry. Put shortly:
as §1

As to `CC(C)OC(=O)c1c(NC(=O)C2C3C=CC(C3)C2C(=O)O)sc2c1CCCC2` (configuration not stated), the inhibition in test [1] was 27.5%.
Take `CC(C)OC(=O)c1c(-c2ccc3ccccc3c2)csc1NC(=O)C1C2C=CC(C2)C1C(=O)O` (configuration not stated): the results for the inhibition in test [1] and in test [2] were 98.7% and 6.8%, respectively.
For `CC(C)OC(=O)c1c(-c2ccc(-c3ccccc3)cc2)csc1NC(=O)c1ccccc1C(=O)O`, the values for the inhibition in test [1] and in test [2] were 99.5% and 91.8%, respectively. Further, in test [3], the pIC50 was 5.27.
Turning to `CCOC(=O)c1c(-c2ccc3ccccc3c2)csc1NC(=O)C1C2C=CC(C2)C1C(=O)O` (configuration not stated), the inhibition was determined as 95.9% in test [1] and 2.4% in test [2].
The corresponding values for `CC(C)OC(=O)c1c(-c2ccc(-c3ccccc3)cc2)csc1NC(=O)/C=C\C(=O)O` are 98.4% and 16.7%.
With `CC(C)OC(=O)c1c(-c2ccc3ccccc3c2)csc1NC(=O)C1C2CCC(C2)C1C(=O)O` (configuration not stated), the inhibition in test [1] is 67%; in test [2] it was 3.5%. Moreover, the pIC50 in test [3] was 4.52.
As to `CC(C)OC(=O)c1c(-c2ccc3ccccc3c2)csc1NC(=O)CCC(=O)O`, the inhibition in test [1] was found to be 21.5%.
As to `CCOC(=O)c1c(-c2ccc(Br)cc2)csc1NC(=O)c1ccccc1C(=O)O`, the inhibition in test [1] was determined as 97.3%; in test [2], 3.4%.
Compound `O=C(OCc1ccccc1)c1c(-c2ccc3ccccc3c2)csc1NC(=O)C1CCCCC1C(=O)O` (configuration not stated) had an inhibition in test [1] of 72.1%.
In the case of `CCOC(=O)c1c(-c2ccc(-c3ccc(F)cc3)cc2)csc1NC(=O)c1ccccc1C(=O)O`, the results for the inhibition in test [1] and in test [2] were 100% and 61.6%, respectively. In addition, in test [3], the pIC50 is 5.30.
With `COC(=O)c1c(-c2ccc3ccccc3c2)csc1NC(=O)C1CCCCC1C(=O)O` (configuration not stated), the inhibition in test [1] was 92.6%; in test [2] it was 15.4%.
With `CCOC(=O)c1c(-c2ccc(-c3cccc(OC)c3)cc2)csc1NC(=O)c1ccccc1C(=O)O`, the inhibition in test [1] was found to be 99.4%; in test [2], 95.6%. The compound further gave a pIC50 in test [3] of 5.32.
For `CC(C)OC(=O)c1c(-c2ccc3ccccc3c2)csc1NC(=O)C1CCCCC1C(=O)O` (configuration not stated), the inhibition worked out at 100% in test [1] and 16% in test [2].
Compound `CC(C)OC(=O)c1c(-c2ccc(-c3ccccc3)cc2)csc1NC(=O)c1ccccc1` came in with an inhibition in test [1] of 18.7%.
Turning to `CC(C)OC(=O)c1c(-c2ccc3ccccc3c2)csc1NC(=O)c1ccccc1C(=O)O`, the inhibition in test [1] turned out to be 100%; in test [2], 23.3%.
Regarding `CC(C)OC(=O)c1c(-c2ccccc2)csc1NC(=O)c1ccccc1C(=O)O`, the inhibition in test [1] came to 26.6%.
`CC(C)OC(=O)c1c(-c2ccc([N+](=O)[O-])cc2)csc1NC(=O)C1CCCCC1C(=O)O` (configuration not stated): the inhibition in test [1] was determined as 45%.
Same read-out and setting: for `COC(=O)c1ccccc1C(=O)Nc1scc(-c2ccc(-c3ccccc3)cc2)c1C(=O)OC(C)C` the value was 19.2%; for `CCOC(=O)c1c(-c2ccc(F)cc2)csc1NC(=O)C1C2C=CC(C2)C1C(=O)O` (configuration not stated), 30%.
Still for that read-out and setting: for `CCOC(=O)c1c(-c2ccccc2)csc1NC(=O)C1C2C=CC(C2)C1C(=O)O` (configuration not stated) the value was 10.7%.
For `CCOC(=O)c1c(-c2ccc(-c3ccc(OC)cc3)cc2)csc1NC(=O)c1ccccc1C(=O)O`, the inhibition in test [1] is 99.2%; in test [2], 92.3%. The pIC50 in test [3] was 5.34.
As for `CCOC(=O)c1c(-c2ccccc2-c2ccccc2)csc1NC(=O)c1ccccc1C(=O)O`, the inhibition in test [1] was 96.6%; in test [2], 2%.
Regarding `CCOC(=O)c1c(-c2ccc(-c3ccc(C(F)(F)F)cc3)cc2)csc1NC(=O)c1ccccc1C(=O)O`, the inhibition was 86.3% in test [1] and 24.9% in test [2].
Turning to `CCOC(=O)c1c(-c2ccc(-c3ccccc3OC)cc2)csc1NC(=O)c1ccccc1C(=O)O`, the values for the inhibition in test [1] and in test [2] were 100% and 61.3%, respectively. This compound showed a pIC50 in test [3] of 5.07.
Consider `CC(C)OC(=O)c1c(-c2ccc(-c3ccccc3)cc2)csc1NC(=O)C1CCCCC1C(=O)O` (configuration not stated), for which the results for the inhibition in test [1] and in test [2] were 84.4% and 23.4%, respectively.
In the case of `CC(C)OC(=O)c1c(-c2cccc(-c3ccccc3)c2)csc1NC(=O)c1ccccc1C(=O)O`, the inhibition in test [1] is 98.6%; in test [2] it was 84.7%. In test [3], this compound had a pIC50 of 5.06.
As for `CCOC(=O)c1c(-c2ccc3ccccc3c2)csc1NC(=O)C1CCCCC1C(=O)O` (configuration not stated), the inhibition in test [1] was 96.4%; in test [2] it was 20.4%.

The term inhibition denotes the drop in the measured response relative to a control, in per cent. The term pIC50 denotes −log10 of the IC50, conventionally taken in molar units. Low values mean a high IC50, high ones a low IC50.

These data come from ChEMBL document CHEMBL1157587, “Novel thiophene derivatives as PTP1B inhibitors with selectivity and cellular activity” (Bioorg Med Chem, 2010).
